Results as given in ChEMBL document CHEMBL5058577, “EUbOPEN Chemogenomics Library 2 (Multiplex)” (2022).

Tested on: U2OS
Assay: Multiplex assay against U2OS
Assay type: toxicity, cell-based
Settings: human
Summary of the method: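 Cells stained live at seeding with Hoechst33342, BioTracker Green Microtubule Cytoskeleton Dye, MitoTracker Red and Annexin V Alexa Fluor 680 were imaged on a CQ1 microscope at 37°C and 5% CO2 after compound addition. Their classification by CellPathfinder machine-learning gating ran from Hoechst high-intensity objects versus normal cells, to healthy, pyknosed or fragmented nuclei among normal cells, to mitotic or apoptotic among pyknosed cells. Tubulin, mitochondrial-mass and membrane-permeability phenotypes are per cents of healthy-nucleus cells.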

[1] = 12 h, 1 µM, compound concentration 1 uM, replicate 1
[2] = 12 h, 1 µM, compound concentration 1 uM, replicate 2
[3] = 12 h, 10 µM, compound concentration 10 uM, replicate 1
[4] = 12 h, 10 µM, compound concentration 10 uM, replicate 2
[5] = 24 h, 1 µM, compound concentration 1 uM, replicate 1
[6] = 24 h, 1 µM, compound concentration 1 uM, replicate 2
[7] = 24 h, 10 µM, compound concentration 10 uM, replicate 1
[8] = 24 h, 10 µM, compound concentration 10 uM, replicate 2
[9] = 48 h, 1 µM, compound concentration 1 uM, replicate 1
[10] = 48 h, 1 µM, compound concentration 1 uM, replicate 2
[11] = 48 h, 10 µM, compound concentration 10 uM, replicate 1
[12] = 48 h, 10 µM, compound concentration 10 uM, replicate 2

CC(=O)Nc1cccc2c1c(Sc1ccc(Cl)cc1)c(C)n2CC(=O)O [AZD1981]
Population Apoptotic (%) [1]: 68% | Population Fragmented Nuclei (%) [1]: 24% | Population Healthy Nuclei (%) [1]: 68% | Population Hoechst High Intensity Objects (%) [1]: 3% | Population Membrane Permeable-Phenotype (%) [1]: 3% | Population Mitochondria Different-Phenotype (%) [1]: 0% | Population Mitotic Cells (%) [1]: 31% | Population Normal (%) [1]: 96% | Population Pyknosed Nuclei (%) [1]: 6% | Population Tubulin-Different-Phenotype (%) [1]: 2% | Total Cell Count [1]: 253 | Population Apoptotic (%) [2]: 83% | Population Fragmented Nuclei (%) [2]: 16% | Population Healthy Nuclei (%) [2]: 76% | Population Hoechst High Intensity Objects (%) [2]: 1% | Population Membrane Permeable-Phenotype (%) [2]: 6% | Population Mitochondria Different-Phenotype (%) [2]: 1% | Population Mitotic Cells (%) [2]: 16% | Population Normal (%) [2]: 98% | Population Pyknosed Nuclei (%) [2]: 7% | Population Tubulin-Different-Phenotype (%) [2]: 3% | Total Cell Count [2]: 82 | Population Apoptotic (%) [3]: 83% | Population Fragmented Nuclei (%) [3]: 25% | Population Healthy Nuclei (%) [3]: 66% | Population Hoechst High Intensity Objects (%) [3]: 2% | Population Membrane Permeable-Phenotype (%) [3]: 8% | Population Mitochondria Different-Phenotype (%) [3]: 0% | Population Mitotic Cells (%) [3]: 16% | Population Normal (%) [3]: 97% | Population Pyknosed Nuclei (%) [3]: 7% | Population Tubulin-Different-Phenotype (%) [3]: 1% | Total Cell Count [3]: 231 | Population Apoptotic (%) [4]: 80% | Population Fragmented Nuclei (%) [4]: 19% | Population Healthy Nuclei (%) [4]: 76% | Population Hoechst High Intensity Objects (%) [4]: 3% | Population Membrane Permeable-Phenotype (%) [4]: 10% | Population Mitochondria Different-Phenotype (%) [4]: 3% | Population Mitotic Cells (%) [4]: 20% | Population Normal (%) [4]: 96% | Population Pyknosed Nuclei (%) [4]: 4% | Population Tubulin-Different-Phenotype (%) [4]: 5% | Total Cell Count [4]: 122 | Population Apoptotic (%) [5]: 91% | Population Fragmented Nuclei (%) [5]: 25% | Population Healthy Nuclei (%) [5]: 66% | Population Hoechst High Intensity Objects (%) [5]: 2% | Population Membrane Permeable-Phenotype (%) [5]: 5% | Population Mitochondria Different-Phenotype (%) [5]: 1% | Population Mitotic Cells (%) [5]: 8% | Population Normal (%) [5]: 97% | Population Pyknosed Nuclei (%) [5]: 8% | Population Tubulin-Different-Phenotype (%) [5]: 3% | Total Cell Count [5]: 289 | Population Apoptotic (%) [6]: 50% | Population Fragmented Nuclei (%) [6]: 16% | Population Healthy Nuclei (%) [6]: 82% | Population Hoechst High Intensity Objects (%) [6]: 0% | Population Membrane Permeable-Phenotype (%) [6]: 4% | Population Mitochondria Different-Phenotype (%) [6]: 3% | Population Mitotic Cells (%) [6]: 50% | Population Normal (%) [6]: 100% | Population Pyknosed Nuclei (%) [6]: 1% | Population Tubulin-Different-Phenotype (%) [6]: 0% | Total Cell Count [6]: 106 | Population Apoptotic (%) [7]: 88% | Population Fragmented Nuclei (%) [7]: 23% | Population Healthy Nuclei (%) [7]: 66% | Population Hoechst High Intensity Objects (%) [7]: 0% | Population Membrane Permeable-Phenotype (%) [7]: 6% | Population Mitochondria Different-Phenotype (%) [7]: 2% | Population Mitotic Cells (%) [7]: 11% | Population Normal (%) [7]: 99% | Population Pyknosed Nuclei (%) [7]: 9% | Population Tubulin-Different-Phenotype (%) [7]: 2% | Total Cell Count [7]: 266 | Population Apoptotic (%) [8]: 100% | Population Fragmented Nuclei (%) [8]: 14% | Population Healthy Nuclei (%) [8]: 77% | Population Membrane Permeable-Phenotype (%) [8]: 3% | Population Mitochondria Different-Phenotype (%) [8]: 4% | Population Mitotic Cells (%) [8]: 0% | Population Pyknosed Nuclei (%) [8]: 8% | Population Tubulin-Different-Phenotype (%) [8]: 0% | Total Cell Count [8]: 125 | Population Apoptotic (%) [9]: 91% | Population Fragmented Nuclei (%) [9]: 16% | Population Healthy Nuclei (%) [9]: 74% | Population Hoechst High Intensity Objects (%) [9]: 1% | Population Membrane Permeable-Phenotype (%) [9]: 6% | Population Mitochondria Different-Phenotype (%) [9]: 2% | Population Mitotic Cells (%) [9]: 8% | Population Normal (%) [9]: 98% | Population Pyknosed Nuclei (%) [9]: 9% | Population Tubulin-Different-Phenotype (%) [9]: 4% | Total Cell Count [9]: 375 | Population Apoptotic (%) [10]: 81% | Population Fragmented Nuclei (%) [10]: 9% | Population Healthy Nuclei (%) [10]: 82% | Population Hoechst High Intensity Objects (%) [10]: 3% | Population Mitochondria Different-Phenotype (%) [10]: 0% | Population Mitotic Cells (%) [10]: 18% | Population Normal (%) [10]: 96% | Population Pyknosed Nuclei (%) [10]: 7% | Population Tubulin-Different-Phenotype (%) [10]: 1% | Total Cell Count [10]: 144 | Population Apoptotic (%) [11]: 100% | Population Fragmented Nuclei (%) [11]: 18% | Population Healthy Nuclei (%) [11]: 75% | Population Hoechst High Intensity Objects (%) [11]: 2% | Population Membrane Permeable-Phenotype (%) [11]: 7% | Population Mitochondria Different-Phenotype (%) [11]: 2% | Population Mitotic Cells (%) [11]: 0% | Population Normal (%) [11]: 97% | Population Pyknosed Nuclei (%) [11]: 5% | Population Tubulin-Different-Phenotype (%) [11]: 4% | Total Cell Count [11]: 366 | Population Apoptotic (%) [12]: 85% | Population Fragmented Nuclei (%) [12]: 14% | Population Healthy Nuclei (%) [12]: 73% | Population Hoechst High Intensity Objects (%) [12]: 1% | Population Mitochondria Different-Phenotype (%) [12]: 4% | Population Mitotic Cells (%) [12]: 15% | Population Normal (%) [12]: 98% | Population Pyknosed Nuclei (%) [12]: 11% | Total Cell Count [12]: 171
